Experimental data taken from ChEMBL document CHEMBL1145471, “Small molecule regulators of autophagy identified by an image-based high-throughput screen” (Proc Natl Acad Sci U S A, 2007).
Active and inactive are the calls of the source. No cut-off for these calls is given here.

How the values were obtained:
H4 [1] = assay: Increase in light chain 3-GFP+ autophagosome vesicle number per cell in human H4 cells at 4.5 uM after 24 hrs by high throughput fluorescence microscopy relative to control; assay type: functional
Outline: (§1)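 H4 cells stably expressing LC3-GFP were grown in DMEM with 10% FBS and 2 mM L-glutamine at 37°C, 5% CO2. They were exposed to each compound for 24 h, with DMSO as negative and rapamycin as positive control. Cells were then fixed in 4% paraformaldehyde and stained with 3 μg/ml DAPI. High-throughput fluorescence imaging scored LC3-GFP spot number, size and intensity, expressed relative to DMSO. Mean ± SD of triplicates; experiments repeated three times.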

H4 [2] = assay: Decrease in FYVE-RFP+ vesicle intensity per cell in human H4 cells after 4 hrs relative to control; assay type: functional; parameters: concentration or dose not given beside the values
Outline: (§2)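 H4 cells stably expressing FYVE-RFP (H4-FYVE), grown in DMEM with 10% FBS, penicillin/streptomycin and 2 mM L-glutamine at 37°C, 5% CO2, seeded in 96-well plates and exposed to compound. Fixed in 4% paraformaldehyde, nuclei stained with 3 μg/ml DAPI, FYVE-RFP+ vesicles quantified by high-throughput fluorescence microscopy against DMSO control. Triplicate wells, mean ± SD.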

H4 [3] = assay: Increase in light chain 3-GFP+ autophagosome vesicle area per cell in human H4 cells at 4.5 uM after 24 hrs by high throughput fluorescence microscopy relative to control; assay type: functional
Outline: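 H4 cells stably expressing LC3-GFP, seeded in 96-well plates and exposed to compound for 24 h; screening concentrations were 3–12 μM, with rapamycin 0.22 μM and bafilomycin A1 0.40 μM. Cells fixed in 4% paraformaldehyde and stained with 3 μg/ml DAPI. Number, size and intensity of LC3-GFP spots measured by high-throughput fluorescence microscopy and expressed as percent of DMSO-treated wells. Rapamycin was the positive control. Triplicate wells, mean ± SD; experiments repeated three times.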

H4 [4] = assay: Increase in long-lived protein degradation in human H4 cells after 24 hrs relative to control; assay type: functional; parameters: concentration or dose not given beside the values
H4 [5] = assay: Increase in long-lived protein degradation in human H4 cells after 1 hr relative to control; assay type: functional; parameters: concentration or dose not given beside the values
H4 [6] = assay: Increase in long-lived protein degradation in human H4 cells after 2 hrs relative to control; assay type: functional; parameters: concentration or dose not given beside the values
H4 [7] = assay: Decrease in FYVE-RFP+ vesicle intensity per cell in human H4 cells after 2 hrs relative to control; assay type: functional; parameters: concentration or dose not given beside the values; outline: as §2
H4 [8] = assay: Increase in long-lived protein degradation in human H4 cells after 4 hrs relative to control; assay type: functional; parameters: concentration or dose not given beside the values
H4 [9] = assay: Increase in light chain 3-GFP+ autophagosome vesicle intensity per cell in human H4 cells at 4.5 uM after 24 hrs by high throughput fluorescence microscopy relative to control; assay type: functional; outline: as §1
H4 [10] = assay: Decrease in FYVE-RFP+ vesicle intensity per cell in human H4 cells after 8 hrs relative to control; assay type: functional; parameters: concentration or dose not given beside the values; outline: as §2
H4 [11] = assay: Induction of light chain 3-GFP level in human H4 cells at 4.5 uM after 24 hrs by high throughput fluorescence microscopy relative to control; assay type: functional
Outline: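 H4 cells stably expressing LC3-GFP, grown in DMEM with 10% FBS, penicillin/streptomycin and 2 mM L-glutamine at 37°C, 5% CO2. Cells were seeded in 96-well plates and exposed to library compounds at 3–12 μM for 24 h, then fixed in 4% paraformaldehyde and stained with 3 μg/ml DAPI. LC3-GFP spot number, size and intensity were measured by high-throughput fluorescence microscopy and expressed relative to DMSO. Triplicates, mean ± SD.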

[12] = biological target: T1, Serine/threonine-protein kinase mTOR (Homo sapiens, UniProt P42345); assay: Effect on mTOR phosphorylation in human H4 cells at 5.4 uM after 4 hrs; assay type: cell-based
Outline: (§3)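 H4 cells treated with compound for 4 h; lysates analysed by Western blot using anti-phospho/non-phospho mTOR antibody, with actin as loading control; rapamycin used for comparison. Cells grown in DMEM with 10% FBS, penicillin/streptomycin, 2 mM L-glutamine at 37°C, 5% CO2.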

H4 [13] = assay: Induction of light chain 3-GFP level in human H4 cells at 5.4 uM after 24 hrs by high throughput fluorescence microscopy relative to control; assay type: functional
Outline: (§4)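 H4 cells stably expressing LC3-GFP, kept in DMEM/10% FBS at 37°C, 5% CO2, were seeded in 96-well plates and exposed to compound for 24 h. Cells were then fixed in 4% paraformaldehyde and stained with 3 μg/ml DAPI. Automated fluorescence microscopy scored the number, size and intensity of LC3-GFP spots. Values are percent of DMSO wells, in triplicate, mean ± SD. Rapamycin served as positive control.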

H4 [14] = assay: Reduction of poly(Q) level in human H4 cells expressing EGFP-Q79-HA after 24 hrs; assay type: functional, cell-based
Outline: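 H4 cells were transiently transfected with an EGFP-Q79-HA expression vector. The medium was replaced 6 h after transfection and compounds were added. Poly(Q) was detected with anti-HA antibody.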

H4 [15] = assay: Increase in light chain 3-GFP+ autophagosome vesicle area per cell in human H4 cells at 5.4 uM after 24 hrs by high throughput fluorescence microscopy relative to control; assay type: functional
Outline: (§5)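 H4 cells stably expressing LC3-GFP, seeded in 96-well plates and exposed to compound for 24 h; fixed in 4% paraformaldehyde, nuclei stained with 3 μg/ml DAPI. Automated fluorescence microscopy scored number, size and intensity of LC3-GFP spots; values expressed relative to DMSO-treated wells, rapamycin positive control. Triplicate wells, mean ± SD; experiments repeated three times.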

H4 [16] = assay: Effect on FYVE-RFP+ vesicle intensity per cell in human H4 cells after 2 hrs relative to control; assay type: functional; parameters: concentration or dose not given beside the values; outline: as §2
H4 [17] = assay: Increase in ratio of light chain 3 subunit 2 to light chain 3 subunit 1 in human H4 cells at 5.4 uM after 4 hrs by Western blot; assay type: functional, cell-based
Outline: (§6)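 H4 cells were exposed to compound for 4 h, then lysed. Lysates were blotted with anti-LC3 antibody, with actin as loading control, and the LC3II/LC3I band ratio was taken.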

H4 [18] = assay: Increase in light chain 3-GFP+ autophagosome vesicle intensity per cell in human H4 cells at 5.4 uM after 24 hrs by high throughput fluorescence microscopy relative to control; assay type: functional; outline: as §5
H4 [19] = assay: Effect on FYVE-RFP+ vesicle intensity per cell in human H4 cells after 8 hrs relative to control; assay type: functional; parameters: concentration or dose not given beside the values; outline: as §2
H4 [20] = assay: Increase in light chain 3-GFP+ autophagosome vesicle number per cell in human H4 cells at 5.4 uM after 24 hrs by high throughput fluorescence microscopy relative to control; assay type: functional; outline: as §4
H4 [21] = assay: Effect on FYVE-RFP+ vesicle intensity per cell in human H4 cells after 4 hrs relative to control; assay type: functional; parameters: concentration or dose not given beside the values; outline: as §2
H4 [22] = assay: Increase in ratio of light chain 3 subunit 2 to light chain 3 subunit 1 in human H4 cells at 4.9 uM after 4 hrs by Western blot; assay type: functional, cell-based; outline: as §6
[23] = biological target: T1, Serine/threonine-protein kinase mTOR; assay: Effect on mTOR phosphorylation in human H4 cells at 4.9 uM after 4 hrs; assay type: cell-based; outline: as §3
H4 [24] = assay: Increase in light chain 3-GFP+ autophagosome vesicle intensity per cell in human H4 cells at 4.9 uM after 24 hrs by high throughput fluorescence microscopy relative to control; assay type: functional; outline: as §5
H4 [25] = assay: Increase in light chain 3-GFP+ autophagosome vesicle number per cell in human H4 cells at 4.9 uM after 24 hrs by high throughput fluorescence microscopy relative to control; assay type: functional; outline: as §4
H4 [26] = assay: Induction of light chain 3-GFP level in human H4 cells at 4.9 uM after 24 hrs by high throughput fluorescence microscopy relative to control; assay type: functional; outline: as §4
H4 [27] = assay: Induction of light chain 3-GFP level in human H4 cells at 5.0 uM after 24 hrs by high throughput fluorescence microscopy relative to control; assay type: functional; outline: as §4

SMILES | Activity (H4 [4]) [%] | Activity (H4 [5]) [%] | Activity (H4 [6]) [%] | Activity (H4 [8]) [%] | Activity (H4 [14]) | Activity (H4 [16]) [%] | Activity (H4 [19]) [%] | Activity (H4 [21]) [%] | further results
COC1=C2C[C@@H](C)C[C@H](OC)[C@H](O)[C@@H](C)/C=C(\C)[C@H](OC(N)=O)[C@@H](OC)/C=C\C=C(/C)C(=O)NC(=CC1=O)C2=O [GELDANAMYCIN] | 72.93 | 87.25 | 74.67 | 87.795 |  |  |  |  | Activity (H4 [1]): 313.52%; Activity (H4 [2]): 41.33%; Activity (H4 [3]): 398.91%; Activity (H4 [7]): 35.18%; Activity (H4 [9]): 546.8%; Activity (H4 [10]): 39.26%; Activity (H4 [11]): 81.41%
O=c1[nH]c2ccccc2n1C1CCN(CCCC(c2ccc(F)cc2)c2ccc(F)cc2)CC1 [PIMOZIDE] | 162.47 | 129.13 | 155.8 | 152.01 | Dose-dependent effect | 94.42 | 73.64 | 103.96 | Activity [12]: inactive; Activity (H4 [13]): 127.14%; Activity (H4 [15]): 290.43%; Activity (H4 [17]): Active; Activity (H4 [18]): 447.75%; Activity (H4 [20]): 218.96%
CN(C)C(=O)C(CCN1CCC(O)(c2ccc(Cl)cc2)CC1)(c1ccccc1)c1ccccc1 [LOPERAMIDE] | 139.19 | 78.7 | 122.1 | 125.21 | Dose-dependent effect | 115.39 | 95.7 | 123.62 | Activity (H4 [22]): Active; Activity [23]: inactive; Activity (H4 [24]): 666.5%; Activity (H4 [25]): 235.49%; Activity (H4 [26]): 126.76%; Activity (H4 [27]): 339.4%
